Measurements pooled from the literature.
Each line is one published result; the experiments were not run side by side.
HTR2B: 5-hydroxytryptamine receptor 2B (HTR2B, Homo sapiens, UniProt P41595)
mraY: mraY (Staphylococcus aureus, UniProt Q2FZ93)
HTR2C: 5-hydroxytryptamine receptor 2C (HTR2C, Homo sapiens, UniProt P28335)

SMILES | target | read-out | mode | technique | concentration | inhibition
COc1cc2c3c(c1OC)-c1c(OC)ccc(-c4ccc(C#N)cc4)c1CC3N(C)CC2 (stereo not drawn) | HTR2B | ligand displacement |  | radioligand | 10 µM | 65%
CCCCCCC#Cc1cncc(-c2nnc(SCc3cc([N+](=O)[O-])cc([N+](=O)[O-])c3)n2CCCN)c1 | mraY | cell-free assay | inhibitor |  | 250 µM | 100%
COc1cc2c3c(c1OC)-c1c(OC)ccc(N4CCOCC4)c1CC3N(C)CC2 (stereo not drawn) | HTR2C | ligand displacement |  | radioligand | 10 µM | 50%
CCCCCCC#Cc1cncc(-c2nnc(SCCCn3ccc(=O)[nH]c3=O)n2C)c1 | mraY | enzyme activity | inhibitor |  | 100 µM | 7%
Cc1cc(F)cc2c(CCC(=O)N[C@@H]3C(=O)NC[C@H]3O)c(-c3ccc(F)cc3)[nH]c12 | HTR2B | cell-free assay |  |  | 10 µM | 10%
CCN1/C(=C/C(C)=O)Sc2ccc(F)cc21 | Substance-P receptor (TACR1, Homo sapiens, UniProt P25103) | ligand displacement |  | radioligand | 10 µM | 20.8%
NC/C(=C\F)COc1cccc(Cn2c(=S)[nH]c(=O)c3[nH]cnc32)c1 | HTR2B | ligand displacement |  | radioligand | 10 µM | < 50%
CCCCCCC#Cc1cncc(-c2nnc(SCc3cc([N+](=O)[O-])cc([N+](=O)[O-])c3)n2CCO)c1 | mraY | cell-free assay | inhibitor |  | 250 µM | 55%
COc1cc2c3c(c1OC)-c1c(OC)ccc(NC(C)=O)c1CC3N(C)CC2 (stereo not drawn) | HTR2C | ligand displacement |  | radioligand | 10 µM | 3%
C#Cc1cc(-c2cc(Nc3nc(N[C@@H](C)c4ccc(F)cn4)ncc3Cl)n[nH]2)ccc1C=O | Serine/threonine-protein kinase SIK1 (SIK1, Homo sapiens, UniProt P57059) | enzyme activity | inhibitor |  | 0.2 µM | 82.4%
CC[N+]1(C)CCc2cc(OC)c(OC)c3c2C1Cc1cccc(OC)c1-3 (stereo not drawn) | HTR2C | ligand displacement |  | radioligand | 10 µM | -19%
CCCCCCC#Cc1cncc(-c2nnc(SCc3cc(=O)[nH]c4ccccc34)n2C)c1 | mraY | cell-free assay | inhibitor |  | 250 µM | 30%
